In the library only some 7.9% were active in any assay of this set; here they are far more common.
SF1 activator: SF-1 (human) activation; hit rate 1.9% among 65,000; activation, % at 10 µM; CHO-K1 Gal4-SF-1 LBD luciferase reporter; % increase over DMSO SF-1-specific signal;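 active = activation above the mean activation of all tested compounds plus 3 SD, cut at about 50% in these data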
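Test system: CHO-K1 cells with Gal4–hSF-1 LBD chimera plus Gal4-driven luciferase; Input: 4,000 cells/well; Compound: 10 µM only; Times: 20 h compound treatment, 37 °C; Measured by: steady-glow luciferase luminescence, read after 15 min reagent incubation; Measure: percent activation versus DMSO; Control set: DMSO and mock-transfected background; Replicates: one test per compound.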
HEK293 NFkB inh: lowers PMA/ionomycin-induced NF-kB signal in HEK293 cells; HEK-293 NF-kB luciferase reporter, luminescence; inhibition, % at 3 µM; hit rate 0.21% among 62,000; AID 465;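 active = inhibition above the mean of all tested compounds plus 3 SD, cut at about 40% in these data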;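 also: 0% = stimulated DMSO wells and 100% = 10 µM reference inhibitor 5653914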
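System: NF-kB luciferase reporter HEK-293 cells | Replication: Single test | Control set: DMSO vs reference inhibitor | Evaluation: % inhibition | Schedule: 1 h pretreatment, 16 h stimulation, 37 °C | Probe or stimulus: PMA with ionomycin | Compound dosing: One dose, 3 µM | Detection: Luciferase luminescence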
JNK3 blocker: JNK3 (human) kinase inhibition; inhibition, % at 8 µM; P53779; AID 746; purified JNK3 kinase activity, HTS; hit rate 0.61% among 60,000; in the data active = inhibition above about 17%;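 also: 0% = DMSO and 100% = reference inhibitor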
D1 mod: allosterically modulates the human D1 dopamine receptor. hit rate 5.9% among 58,000. P21728. B-score at 10 µM. HEK293 D1, CRE-luciferase, dopamine EC30 potentiation; actives deviate in either direction;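 active = luminescence count or its row- and column-corrected plate score outside the 99.7% band of the plate's sample wells, on either side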
RORa activator: RORA (human) activation | P35398 | CHO-K1 Gal4-RORA LBD luciferase reporter, luminescence; percent increase over mock-subtracted basal signal | activation, % at 10 µM | hit rate 1.5% among 65,000 | AID 560;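 active = activation above the mean of all tested compounds plus 3 SD, cut at about 49% in these data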;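 also: 0% = DMSO-treated RORA cells and 100% = added signal equal to DMSO minus mock-transfected cells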
Target sequence (P35398 whole entry, looked up, the tested form may be a part): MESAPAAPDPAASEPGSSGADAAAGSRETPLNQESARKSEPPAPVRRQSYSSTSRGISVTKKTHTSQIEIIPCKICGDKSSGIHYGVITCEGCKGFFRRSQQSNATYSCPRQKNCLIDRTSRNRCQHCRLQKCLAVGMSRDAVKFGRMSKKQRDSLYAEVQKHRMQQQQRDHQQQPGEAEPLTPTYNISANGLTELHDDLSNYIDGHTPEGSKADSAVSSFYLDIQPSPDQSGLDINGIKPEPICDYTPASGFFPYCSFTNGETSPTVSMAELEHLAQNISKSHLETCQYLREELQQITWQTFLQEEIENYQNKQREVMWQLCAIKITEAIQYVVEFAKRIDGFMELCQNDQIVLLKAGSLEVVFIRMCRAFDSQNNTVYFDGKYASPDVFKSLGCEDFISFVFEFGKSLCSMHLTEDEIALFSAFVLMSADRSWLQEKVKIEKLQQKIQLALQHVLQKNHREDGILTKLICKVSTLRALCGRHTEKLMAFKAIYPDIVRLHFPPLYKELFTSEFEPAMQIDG
* = called active by the depositor; x = no result given.

SMILES	SF1 activator	HEK293 NFkB inh	JNK3 blocker	D1 mod	RORa activator
Cc1ccc(CNc2ncnc3c2cnn3-c2ccccc2)cc1	16	-3	2	-0.36	40
CCOC(=O)C1=C(C)NC(SCC(=O)O)=NC1c1ccccc1 (stereo not given)	14	7	6	-0.62	6
CCNc1nc2c(c(=O)n(C)c(=O)n2C)n1Cc1ccc(Cl)cc1	-54	15	4	x	-48
CCOC(=O)c1nc(N)c(=O)n(-c2ccccc2)n1	-12	-7	0	1.6	-13
CC1CCC(NC(=O)Cn2c(=O)[nH]c3ccsc3c2=O)CC1 (stereo not given)	47	3	x	0.018	51*
CCOC1(C(F)(F)F)NC(=O)N(Cc2ccc(OC)cc2)C1=O (stereo not given)	3	7	2	0.035	-6
Cc1ccc(-n2c(C)nc3oc4ccccc4c(=O)c3c2=O)cc1	18	10	7	0.65	68*
O=C(NCc1ccccc1)N1CCC(n2cnc3cc(F)ccc32)CC1	14	17	16	-0.38	-11
NC(=O)c1c(NC(=O)Cc2cccs2)sc2c1CCC2	51*	1	31*	2.4	25
CCOC(=O)CCn1nnc(N)n1	0	7	1	-4.2*	27
CCCCOC(=O)Nc1cc(C(=O)OC)ccc1C(=O)OC	-8	21	1	-7*	-4
CCOC(=O)N1CCC(NC(=O)CCc2nc(-c3ccc(C)cc3)no2)CC1	-8	16	-1	-0.52	5
O=C(NCCn1ccc2ccccc21)c1ccc2c(c1)OCO2	72*	-40	-7	x	76*
CCCc1cc(=O)n2c(nc3ccccc32)[nH]1	38	1	28*	1.6	33
CC(C)(C)NC(=O)c1sccc1C(=O)O	-6	16	x	-0.4	5
C=CCn1c(/N=C/c2ccc(N(C)C)cc2)nc2ccccc21	34	-9	-6	-0.51	-4
COc1ccc(S(=O)(=O)NCCOc2ccccc2)cc1OC	-19	19	8	x	-6
O=C(Nc1cccc(-c2nc3cc(Cl)ccc3o2)c1)C1CCCO1 (stereo not given)	81*	-2	1	-0.17	37
Clc1ccc(-n2ncc3c(N4CCCCCC4)ncnc32)cc1	-76	48*	-1	-8.6*	-68
CC1CCCCC1NS(=O)(=O)c1ccc(-n2cnnn2)cc1 (stereo not given)	2	18	-3	-2.5*	-8
CCOC(=O)C1CCCN(c2ncnc3c2cnn3-c2ccc(OC)cc2)C1 (stereo not given)	58*	-21	x	-1.6	42
Cc1ccc(-c2nc3cc(NC(=O)C(C)C)ccc3o2)cc1C	-26	-64	-1	-3*	-45
Cc1nc(NCc2ccco2)c2c3c(sc2n1)CCC3	-11	-16	6	-4.7*	-7
CC(C)(C)NC(=O)CC(CC(=O)O)c1ccccc1 (stereo not given)	-4	5	1	-0.62	-10
N#Cc1sc2nc3c(c(-c4cccnc4)c2c1N)CCC3	3	11	1	5.2*	13
SMILES	SF1 activator	HEK293 NFkB inh	JNK3 blocker	D1 mod	RORa activator
O=C(Nc1cccnc1)c1noc2c1CCCC2	26	2	-1	-0.33	49*
COc1cc(Br)cc2cc(C(=O)N3CCCCC3C)c(=O)oc12 (stereo not given)	1	6	-11	-0.46	-6
CCOC(=O)C1CCCN(c2ncnc3c2cnn3-c2ccc(Cl)cc2)C1 (stereo not given)	16	-11	x	x	14
Cn1c(CNc2ccc(Cl)cc2)nc2ccccc21	59*	-37	-3	x	37
N#CC1=C(N)Oc2n[nH]c(-c3ccc(F)cc3)c2C1c1cccnc1 (stereo not given)	7	6	x	4.8*	5
COc1ccc(NC(=O)C2CC(c3cc(OC)c(OC)c(OC)c3)=NO2)cc1OC (stereo not given)	5	12	3	1.5	4
O=C(CCCCCn1c(=O)[nH]c2ccsc2c1=O)N1CCN(C2CCCCC2)CC1	-10	13	7	-0.2	-1
CC1N(C)c2cc(NC(=O)c3ccco3)ccc2C1(C)C (stereo not given)	71*	-40	-15	-0.68	33
CC1=NC(C(F)(F)F)(C(F)(F)F)C(C#N)=C(C)N1	-2	15	-6	0.15	-14
COc1ccc(C(=O)Nn2c(SCC(=O)NCC3CCCO3)nc3ccccc3c2=O)cc1 (stereo not given)	-67	21	2	-5.4*	-67
Cc1c(C)[n+](=O)c(-c2cccs2)c(C)n1[O-]	7	10	-10	-0.33	1
c1ccc2c(c1)nc(N1CCOCC1)c1c3ccccc3[nH]c21	-10	-11	59*	0.15	26
CCOC(=O)c1sc(NC(=O)CCn2nnc3ccccc32)c(C(=O)OCC)c1C	19	3	0	x	36
CCN(C(=O)CCc1nc(-c2ccccc2F)no1)c1cc(OC)ccc1OC	-4	-1	3	-0.14	-19
CN(C)c1nc(Oc2ccc(=O)n(-c3ccccc3)n2)nc(N2CCOCC2)n1	0	6	-4	5.6*	-5
CCN1CCN(C(c2cccs2)C(C)NC(=O)C(C)C)CC1 (stereo not given)	-2	8	-5	0.073	12
OC1(c2cccc(C(F)(F)F)c2)CCN(c2ncnc3c2[nH]c2ccc(F)cc23)CC1	-46	24	0	-0.32	-32
O=C(NCc1ccc(F)cc1)c1cc2n(n1)C(C(F)(F)F)CC(C1CC1)N2 (stereo not given)	48	0	-3	1.2	64*
COc1ccc(-c2nn(-c3ccccc3)cc2C(=O)O)cc1	-1	20	7	x	-8
Cn1c(=O)cc(OCC(=O)NCCCN2CCN(c3ccccc3F)CC2)c2ccccc21	-1	1	9	0.56	15
COc1ccc(OCC(=O)Nc2cccc(-c3nc4ccccc4o3)c2)cc1	44	-1	4	-0.097	57*
O=C1CCCc2[nH]nc(-c3cccnc3)c21	-6	-3	x	-0.13	-17
C/C(N)=C(/C#N)C(=O)CSc1nnc(Nc2cccc(C)c2)s1	69*	-27	-2	2.7	36
COC(=O)c1cccc(NC(=O)c2nn(C)c(=O)c3ccccc23)c1	5	1	4	-1.7	-12
CCN(CC(N)=O)S(=O)(=O)c1ccc(Br)cc1	-4	18	-7	0.2	-26
SMILES	SF1 activator	HEK293 NFkB inh	JNK3 blocker	D1 mod	RORa activator
Cn1c(SCc2ccccc2)nnc1-c1ccc2c(c1)OCO2	36	10	-2	0.25	55*
CCCc1cc(=O)n2[nH]c(-c3ccc(Br)cc3)cc2n1	112*	-36	4	-0.11	38
O=C(CCNc1ccc(F)cc1)c1ccco1	19	7	5	-0.8	-4
O=S1(=O)C=C(Sc2nc3cc(Cl)ccc3o2)c2ccccc21	-71	32	1	-2.3*	-75
CN(C)c1ccc(Nc2nc(-c3cccnc3)cs2)cc1	14	-30	-20	-2.8*	10
Cn1c(CN2CCOCC2)nnc1SCC(=O)NCCc1ccccc1	-14	5	-2	-0.79	-12
O=C(CN1CCN(c2ccccn2)CC1)Nc1cc(C(F)(F)F)ccc1Cl	0	11	-4	0.48	-7
